According to ChEMBL document CHEMBL4396917, “Synthesis and biological evaluation of novel benzylidene-succinimide derivatives as noncytotoxic antiangiogenic inhibitors with anticolorectal cancer activity in vivo” (Eur J Med Chem, 2019):
Calls of active or inactive are those of the source. The calls are words filed in the database; no cut-off is given here.

Experiments:
SW480 = experiment: Cytotoxicity against human SW480 cells assessed as reduction in cell growth after 72 hrs by MTT assay; format: cell-based; conditions: SW480, 72 h
HT-29 [1] = experiment: Cytotoxicity against human HT-29 cells assessed as reduction in cell growth after 72 hrs by MTT assay; format: cell-based; conditions: HT-29, 72 h
HepG2 = experiment: Cytotoxicity against human HepG2 cells assessed as reduction in cell growth after 72 hrs by MTT assay; format: cell-based; conditions: HepG2, 72 h
HUVEC [2] = experiment: Antimigratory activity in HUVEC assessed as reduction in VEGF-induced cell migration at 2.5 uM measured after 24 hrs by wound healing assay relative to control; format: functional; conditions: Homo sapiens
How it was run: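 Confluent HUVECs starved 12 h in M200 with 2% FBS, scratched with pipette tip; fresh M200 with 25 ng/mL VEGF plus vehicle, 2.5 μM sunitinib or compound (1, 2.5 μM); wound imaged at 0, 6, 12 and 24 h by inverted microscopy.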

HUVEC [3] = experiment: Antiinvasive activity in HUVEC assessed as inhibition of VEGF-induced cell invasion at 5 uM after 6 hrs by crystal violet staining based transwell assay relative to control; format: functional; conditions: Homo sapiens
How it was run: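 Transwell: 1×10⁴ HUVECs in serum-free M200 in top chamber with vehicle or compound; bottom chamber M200 with 10% FBS; 6 h at 37°C; cells on membrane underside fixed in 4% paraformaldehyde, stained 0.1% crystal violet, imaged and counted.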

HUVEC [4] = experiment: Antiangiogenic activity in HUVEC assessed as inhibition of VEGF-induced capillary like tube formation at 5 uM preincubated with VEGF for 20 mins followed by compound addition measured after 6 hrs by matrigel based tube formation assay relative to control; format: functional; conditions: Homo sapiens
How it was run: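 Matrigel (100 μL) set 1 h at 37°C; 2×10⁴ HUVECs in M200 with 10% FBS added per well plus 10 ng/mL VEGF; compound added after 20 min; incubated 6 h at 37°C, then capillary-like structures photographed.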

Aorta = experiment: Inhibition of VEGF-induced capillary sprouting in Sprague-Dawley rat aortic ring treated for every 3 days for 7 days measured on day 7 by inverted microscopy; format: functional, tissue-based
How it was run: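 Aortas from anesthetized Sprague-Dawley rats cut into 1-mm rings and embedded in Matrigel for 1 h at 37°C. Rings starved 1 day, then cultured in opti-MEM with 2.5% FBS and 30 ng/mL VEGF plus compound. Treatment renewed every 3 days for 7 days. Sprouting imaged on day 7 by inverted microscopy.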

HUVEC [5] = experiment: Induction of apoptosis in VEGF-stimulated HUVEC assessed as early apoptotic cells at 5 uM after 24 hrs by Annexin V-FITC/propidium iodide staining based flow cytometric analysis (reference value: 7%); format: cell-based; conditions: human
How it was run: (§1)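 HUVECs plated at 5×10^5 per well and treated 24 h with 1, 5, 10 or 20 μM. Detached and adherent cells were pooled, washed in ice-cold PBS and resuspended in fresh medium. 1×10^5 cells were stained with annexin-V-FITC in annexin-V buffer for 20 min in the dark, then PI (50 μg/mL) was added. Read-out by flow cytometry.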

[6] = Induction of apoptosis in VEGF-stimulated HUVEC assessed as viable cells at 20 uM after 24 hrs by Annexin V-FITC/propidium iodide staining based flow cytometric analysis (reference value: 69.6%); format: cell-based; conditions: human, read-out: Activity; how it was run: as §1
HUVEC [7] = experiment: Induction of apoptosis in VEGF-stimulated HUVEC assessed as PARP cleavage at 1 to 20 uM by Western blot analysis; format: cell-based; conditions: human
HT-29 [8] = experiment: Induction of apoptosis in human HT-29 cells assessed as necrotic cells at 1 uM after 24 hrs by Annexin V-FITC/propidium iodide staining based flow cytometric analysis (reference value: 3.9%); format: cell-based; conditions: ht-29, 24 h
[9] = Induction of apoptosis in human HT-29 cells assessed as viable cells at 10 uM after 24 hrs by Annexin V-FITC/propidium iodide staining based flow cytometric analysis (reference value: 80.8%); format: cell-based; conditions: read-out: Activity
HT-29 [10] = experiment: Induction of apoptosis in human HT-29 cells assessed as early apoptotic cells at 10 uM after 24 hrs by Annexin V-FITC/propidium iodide staining based flow cytometric analysis (reference value: 1.9%); format: cell-based; conditions: ht-29, 24 h
[11] = Induction of apoptosis in human HT-29 cells assessed as viable cells at 20 uM after 24 hrs by Annexin V-FITC/propidium iodide staining based flow cytometric analysis (reference value: 80.8%); format: cell-based; conditions: read-out: Activity
HT-29 [12] = experiment: Induction of apoptosis in human HT-29 cells assessed as early apoptotic cells at 20 uM after 24 hrs by Annexin V-FITC/propidium iodide staining based flow cytometric analysis (reference value: 1.9%); format: cell-based; conditions: ht-29, 24 h
HT-29 [13] = experiment: Induction of apoptosis in human HT-29 cells assessed as necrotic cells at 20 uM after 24 hrs by Annexin V-FITC/propidium iodide staining based flow cytometric analysis (reference value: 3.9%); format: cell-based; conditions: ht-29, 24 h
[14] = Induction of apoptosis in human HT-29 cells assessed as viable cells at 5 uM after 72 hrs by Annexin V-FITC/propidium iodide staining based flow cytometric analysis (reference value: 81.1%); format: cell-based; conditions: read-out: Activity
HT-29 [15] = experiment: Induction of apoptosis in human HT-29 cells assessed as late apoptotic cells at 5 uM after 72 hrs by Annexin V-FITC/propidium iodide staining based flow cytometric analysis (reference value: 12.3%); format: cell-based; conditions: ht-29, 72 h
HUVEC [16] = experiment: Effect on total Src expression in VEGF-induced HUVEC at 1 to 20 uM pre-incubated for 2 hrs followed by VEGF stimulation and measured after 15 mins by Western blot analysis; format: ADME, cell-based; conditions: human, 0.25 h
How it was run: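 HUVECs serum-starved overnight, pretreated with compound (methods: 1, 2.5, 5, 10 μM for 2 h; legend: 1, 5, 10, 20 μM for 1.5 h), then VEGF 50 ng/mL (methods: VEGF165, 15 min; legend: 30 min); lysates equalized by Bradford, ~20 μg protein resolved on gradient SDS-PAGE, immunoblotted, ECL detection.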

HUVEC [17] = experiment: Inhibition of Akt/mTOR signalling in VEGF-induced HUVEC assessed as reduction in AKT phosphorylation at Ser473 residue at 1 to 20 uM pre-incubated for 1.5 hrs followed by VEGF stimulation and measured after 30 mins by Western blot analysis; format: cell-based; conditions: Homo sapiens
How it was run: (§2)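 HUVECs were starved overnight, pretreated 1.5 h with 1, 5, 10 or 20 μM, then stimulated with VEGF (50 ng/mL) for 30 min. Lysates were equalized by Bradford assay, about 20 μg protein was resolved on gradient SDS-PAGE and immunoblotted with phospho-specific antibodies. Detection by HRP secondary antibodies and ECL.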

HUVEC [18] = experiment: Inhibition of Akt/mTOR signalling in VEGF-induced HUVEC assessed as reduction in P70S6K phosphorylation at Thr389 residue pre-incubated for 1.5 hrs followed by VEGF stimulation and measured after 30 mins by Western blot analysis; format: cell-based; conditions: Homo sapiens; how it was run: as §2
HT-29 [19] = experiment: Downregulation of VEGF mRNA expression in human HT-29 cells after 24 hrs by RT-qPCR assay; format: functional, cell-based
How it was run: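 HT29 cells treated with 1, 5, 10 or 20 μM for 24 h; total RNA extracted with TRIzol; SYBR Green qPCR, 40 cycles of 5 s at 95°C and 60 s at 60°C in 20-μL reactions.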

Activity (HUVEC [16]): Not Active
Compound: COc1ccc(NC(=O)c2cccc(/C=C3\CC(=O)N(c4ccc(C)cc4)C3=O)c2)cc1
IC50 (SW480): 93 µM | IC50 (HT-29 [1]): > 100 µM | IC50 (HepG2): > 100 µM | inhibition at 2.5 µM (HUVEC [2]): 60% | inhibition at 5 µM (HUVEC [3]): 40% | inhibition at 5 µM (HUVEC [4]): 80% | inhibition (Aorta): Dose-dependent effect | Activity (HUVEC [5]): 10.1% | viability at 24 h, 20 µM [6]: 74.5% | Activity (HUVEC [7]): Non-Toxic | Activity (HT-29 [8]): 4.4% | viability at 24 h, 10 µM [9]: 77.2% | Activity (HT-29 [10]): 1.5% | viability at 24 h, 20 µM [11]: 78.9% | Activity (HT-29 [12]): 1.7% | Activity (HT-29 [13]): 2.3% | viability at 72 h, 5 µM [14]: 76.9% | Activity (HT-29 [15]): 12.5% | inhibition (HUVEC [17]): Active | inhibition (HUVEC [18]): Dose-dependent effect | inhibition (HT-29 [19]): inactive
